Measurements: ChEMBL document CHEMBL1145571, “Carboxylic acid isosteres improve the activity of ring-fused 2-pyridones that inhibit pilus biogenesis in E. coli” (Bioorg Med Chem Lett, 2008)

Tests used:
[1] = test system: Escherichia coli; assay: Inhibition of P pilus biogenesis in Escherichia coli HB101/pPAP5 assessed as agglutination of erythrocytes at 1.8 mM; type: functional
Method in brief: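 E. coli HB101/pPAP5 grown 24 h at 37 °C on TSA containing 1.8 mM compound, 2.5% DMSO and 100 μg/ml ampicillin. Cells scraped off, suspended in PBS pH 7.4 to OD600 = 1.0. 1 ml pelleted at 2000g for 5 min, resuspended in 80 μl PBS, then serially diluted in PBS for hemagglutination read-out.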

[2] = molecular target: Chaperone protein PapD (Escherichia coli) (UniProt P15319); assay: Binding affinity to Escherichia coli PapD relative to control; set-up: concentration or dose not given beside the values
[3] = test system: Escherichia coli; assay: Inhibition of pili-dependent biofilm formation of Escherichia coli HB101/pPAP5; type: functional, organism-based
[4] = test system: Escherichia coli; assay: Inhibition of pili-dependent biofilm formation of Escherichia coli HB101/pPAP5 at 400 uM; type: functional; set-up: scale not given: the % may be the effect or the level left

Chain of Chaperone protein PapD (Escherichia coli) (P15319 whole entry, looked up): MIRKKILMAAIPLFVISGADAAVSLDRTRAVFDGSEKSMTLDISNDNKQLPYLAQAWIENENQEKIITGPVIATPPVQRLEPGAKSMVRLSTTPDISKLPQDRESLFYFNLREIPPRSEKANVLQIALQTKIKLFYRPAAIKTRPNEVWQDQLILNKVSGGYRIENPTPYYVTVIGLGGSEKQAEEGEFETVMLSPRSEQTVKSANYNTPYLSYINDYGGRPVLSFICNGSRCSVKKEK

Row | Structure (SMILES) | Activity [1] | Activity [2] | IC50 [3] | Activity [4]
1 | O=C(NS(=O)(=O)c1ccccc1)[C@@H]1CSc2c(-c3ccccc3)c(Cc3cccc4ccccc34)cc(=O)n21 | 4 | – | – | –
2 | O=C(NS(=O)(=O)c1ccccc1)[C@@H]1CSc2c(C3CC3)c(Cc3cccc4ccccc34)cc(=O)n21 | 4 | 100% | – | –
3 | O=C(NO)[C@@H]1CSc2c(-c3ccccc3)c(Cc3cccc4ccccc34)cc(=O)n21 | 128 | – | – | –
4 | O=c1cc(Cc2cccc3ccccc23)c(-c2ccccc2)c2n1[C@H](c1nnn[nH]1)CS2 | 2 | – | – | –
5 | NC(=O)[C@@H]1CSc2c(-c3ccccc3)c(Cc3cccc4ccccc34)cc(=O)n21 | 64 | – | – | –
6 | C[C@@H](C(=O)O)n1cc(-c2ccccc2)c(Cc2cccc3ccccc23)cc1=O | 32 | – | – | –
7 | O=C(NO)[C@@H]1CSc2c(C3CC3)c(Cc3cccc4ccccc34)cc(=O)n21 | 64 | 52% | – | –
8 | NC(=O)[C@@H]1CSc2c(C3CC3)c(Cc3cccc4ccccc34)cc(=O)n21 | 64 | 40% | – | –
9 | O=c1cc(Cc2cccc3ccccc23)c(C2CC2)c2n1[C@H](c1nnn[nH]1)CS2 | 4 | 67% | 65 µM | –
10 | CS(=O)(=O)NC(=O)[C@@H]1CSc2c(-c3ccccc3)c(Cc3cccc4ccccc34)cc(=O)n21 | 4 | – | – | –
11 | C[C@@H](C(=O)[O-])n1cc(C2CC2)c(Cc2cccc3ccccc23)cc1=O.[Li+] | 32 | 33% | – | –
12 | CS(=O)(=O)NC(=O)[C@@H]1CSc2c(C3CC3)c(Cc3cccc4ccccc34)cc(=O)n21 | 2 | 62% | 30 µM | –
13 | O=C([O-])[C@@H]1CSc2c(C3CC3)c(Cc3cccc4ccccc34)cc(=O)n21.[Li+] | 8 | 71% | – | 45%
